pPAFAH FP inh: inhibitors of human plasma PAF acetylhydrolase (pPAFAH); Q13093; recombinant pPAFAH, FP-rhodamine probe fluorescence polarization; inhibition, % at 3.39 µM; 330,000 compounds, 1.5% hits;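 active = inhibition above the mean inhibition across the screen plus 3 SD, cut at about 25% in these data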;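 note: inhibitors block binding of the rhodamine activity-based probe so polarization drops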
Target sequence (Q13093 whole entry, looked up): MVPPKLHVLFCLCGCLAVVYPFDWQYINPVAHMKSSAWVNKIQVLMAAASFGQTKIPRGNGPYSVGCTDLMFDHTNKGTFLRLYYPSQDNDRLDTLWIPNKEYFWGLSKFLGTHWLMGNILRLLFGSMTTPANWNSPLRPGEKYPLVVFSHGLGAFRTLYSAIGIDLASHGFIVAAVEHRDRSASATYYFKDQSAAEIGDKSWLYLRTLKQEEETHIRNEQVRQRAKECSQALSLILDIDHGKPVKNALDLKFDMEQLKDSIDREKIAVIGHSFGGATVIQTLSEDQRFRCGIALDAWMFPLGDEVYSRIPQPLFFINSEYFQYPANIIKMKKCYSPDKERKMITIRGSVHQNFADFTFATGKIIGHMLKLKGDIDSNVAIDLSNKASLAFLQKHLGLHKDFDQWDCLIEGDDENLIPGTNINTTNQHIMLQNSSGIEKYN
VIM-2 inhibitor: blocks Pseudomonas aeruginosa VIM-2 metallo-beta-lactamase | purified VIM-2, nitrocefin hydrolysis, epi-absorbance fluorescence | inhibition, % at 5.6 µM | 290,000 compounds, 0.89% hits | AID 1527;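 active = inhibition above the mean of all tested compounds plus 3 SD, cutoff set per screening run, cut at about 7.5% in these data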;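 note: red hydrolysis product quenches plate fluorescence so inhibitors raise well fluorescence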
PAFAH1B2 inh: inhibitors of human PAFAH1B2 | 340,000 compounds, 1.2% hits | P68402 | recombinant PAFAH1B2, FP-rhodamine activity probe, fluorescence polarization | inhibition, % at 3.39 µM | AID 492953;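 active = inhibition above the mean of all tested compounds plus 3 SD, cut at about 24% in these data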
PAFAH2 FP inh: inhibitors of human PAFAH2; Q99487; recombinant PAFAH2, FP-rhodamine activity probe, fluorescence polarization; inhibition, % at 3.39 µM; 340,000 compounds, 0.99% hits; AID 492956;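 active = inhibition above the mean over all tested compounds plus 3 SD, cut at about 30% in these data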;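 note: inhibitors block probe labeling of enzyme so polarization drops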
PAFAH1B3 inh: inhibitors of human PAFAH1B3; Q15102; recombinant PAFAH1B3, FP-rhodamine probe, fluorescence polarization; inhibition, % at 3.39 µM; 340,000 compounds, 0.28% hits; AID 492972;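 active = inhibition above the screen-wide average of all tested compounds plus 3 SD, cut at about 25% in these data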
IMP-1 inhibitor: blocks Pseudomonas aeruginosa IMP-1 metallo-beta-lactamase; purified IMP-1, nitrocefin hydrolysis, epi-absorbance fluorescence; 290,000 compounds, 0.45% hits; AID 1556; inhibition, % at 5.6 µM;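 active = inhibition above the mean plus 3 SD of all compounds in the same screening run, cut at about 4.5% in these data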
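System – purified recombinant IMP-1 beta-lactamase · Input – IMP-1 dispensed at 0.2 nM · Timing – 15 min preincubation plus 25 min reaction at 25 °C · Signal – Epi-absorbance fluorescence, 480 nm excitation, 530 nm emission · Measure – percent IMP-1 inhibition derived from blank-referenced optical density · Controls – Enzyme-plus-DMSO low control, enzyme-free DMSO high control · Replication – singlicate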
Of the large screens only hits and unclear results are named; the others gave an inactive call. Sampled rows, rich in hits. Any-hit rate of the full collection: about 3.6%.

COc1ccccc1CNC(=O)OCc1nccnc1C(=O)Nc1ccc(Br)cn1	none
COc1cc(CCNC(=O)c2ccccc2NC(=O)C2=C(C)OCCS2)cc(OC)c1OC	none
O=c1[nH]n2c(=O)c3c([nH]c2c1N=Nc1cccc(Cl)c1)CCCC3	pPAFAH FP inh 31, PAFAH1B2 inh 34, PAFAH2 FP inh 30
CCC(C)c1ccc(OCc2ccc(C(=O)O)o2)cc1 (configuration not stated)	none
Cc1ccc(C(=O)NCc2ccco2)cc1S(=O)(=O)Nc1cccc(C)c1C	pPAFAH FP inh 33
CCOc1ccc(N2CSC3=C(C#N)C(c4ccco4)CC(=O)N3C2)cc1 (configuration not stated)	pPAFAH FP inh 48
Cc1cc(/C=C2\SC(=S)NC2=O)c(C)n1-c1ccccc1	pPAFAH FP inh 30 (no result: PAFAH1B2 inh, PAFAH2 FP inh, PAFAH1B3 inh)
O=C(O)c1cc(=S)nc[nH]1	none (no result: pPAFAH FP inh, VIM-2 inhibitor, IMP-1 inhibitor)
CN(CC(=O)Nc1ccccc1Br)C(=O)c1cc([N+](=O)[O-])ccc1N1CCOCC1	PAFAH1B2 inh 176, PAFAH2 FP inh 139, PAFAH1B3 inh active (no result: VIM-2 inhibitor, IMP-1 inhibitor)
CCCCCCCCCCCCCCCC[N+](C)(C)CCN(Cc1ccc(OC)cc1)c1ncccn1	pPAFAH FP inh 32 (no result: VIM-2 inhibitor, IMP-1 inhibitor)
CCOc1ccccc1C(=O)NCC(=O)N1CCC(C)CC1	none (no result: VIM-2 inhibitor, IMP-1 inhibitor)
Oc1c(Cl)cc(Cl)cc1/C=N/c1nccs1	none
Cc1noc(NS(=O)(=O)c2ccc(NC(=O)CSc3ncccn3)cc2)c1C	none
O=c1c2ccccc2sc2c(CO)ccc(NCCN3CCCCC3)c12	none (no result: pPAFAH FP inh, VIM-2 inhibitor, IMP-1 inhibitor)
CCOc1cc(CNc2ccc(N3CCOCC3)cc2)cc(Br)c1OCC	pPAFAH FP inh 25
COC(=O)c1sc(-c2ccc(C(C)(C)C)cc2)cc1NC(=O)COCC(=O)O	pPAFAH FP inh 27.8 (no result: PAFAH1B2 inh, PAFAH2 FP inh, PAFAH1B3 inh)
Cc1nnc2ccc(-c3cccc(NC(=O)c4ccc(Br)o4)c3)nn12	VIM-2 inhibitor 10
Cc1cc(C)cc(N2C(=O)C=CC2=O)c1	none (no result: pPAFAH FP inh, VIM-2 inhibitor, IMP-1 inhibitor)
COc1cc(-c2c(C#N)c(N)nc3c2c(C)nn3-c2ccc(C)c(C)c2)cc(OC)c1OC	none
Cc1ccc2c(c1)c1c3n2CC(=C2C(=O)OC(C)(C)OC2=O)NC3CCC1 (configuration not stated)	pPAFAH FP inh 29
Cc1c(OCC(=O)N2C[C@H]3C[C@@H](C2)c2cccc(=O)n2C3)ccc2c3c(c(=O)oc12)CCCC3	none
Cc1cccc(N(CC(=O)NCCSCc2ccco2)S(=O)(=O)c2ccccc2)c1	none
NNC(=O)c1c(O)c2cccc3c2n(c1=O)CCC3	none
O=C(COC(=O)c1cccc(Br)c1)NC(=O)NC1CCCC1	none (no result: pPAFAH FP inh, VIM-2 inhibitor, IMP-1 inhibitor)
Cc1cccc(-n2c(C)n[nH]c2=S)c1	VIM-2 inhibitor 8.0
Cc1cc(=O)oc2c3c(cc(OCC(=O)NCc4ccccc4)c12)OC(C)(C)CC3	pPAFAH FP inh 33
Cc1ccc(Cl)c(OCC(=O)Nc2ccccc2N2CCCCC2)c1	none (no result: VIM-2 inhibitor, IMP-1 inhibitor)
COc1ccc(/C=C/C(=O)OCC(=O)Nc2ccc(Cl)cn2)cc1	none
CC(=O)N1C(C)(C)CC(=NOC(=O)c2ccc(C)cc2)CC1(C)C	pPAFAH FP inh 25, PAFAH2 FP inh 83
CCOc1ccc(NS(=O)(=O)c2ccc3c(c2)oc(=O)n3C)cc1	pPAFAH FP inh 28
COc1cc(C(=O)NCC(c2ccc(F)cc2)N2CCOCC2)ccc1OCc1ccccc1Cl (configuration not stated)	none (no result: VIM-2 inhibitor, IMP-1 inhibitor)
COc1ccc2c(c1OC)C(=O)N(c1cccc(C)c1)C2=O	none
O=C(CCc1ccccc1)Nc1nc2nc(-c3ccccc3)cc(=O)n2[nH]1	PAFAH1B2 inh 26.7
Cc1nnc2c(NC(C)C)nc3ccccc3n12	VIM-2 inhibitor 9.0
CCOC(=O)CCCCC(=O)c1[nH]c(=O)[nH]c1CSc1nc2ccccc2[nH]1	PAFAH1B2 inh 25.1
Cc1ccc(S(=O)(=O)NNC(=O)c2ccccc2O)cc1	none
CN1CCN(C(=O)c2cc3c(=O)n4ccccc4nc3s2)CC1	VIM-2 inhibitor 7.9
